The source of these data is ChEMBL document CHEMBL1135784, “Novel antibiotics for the treatment of gram-positive bacterial infections” (J Med Chem, 2002).

What all share (type): functional
Test [1] relates to Streptococcus pneumoniae. As to the kind of experiment: Evaluated for its antibacterial activity against Streptococcus pneumoniae G9a. A digest of the protocol: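 For S. pneumoniae, microdilution used BHI broth diluted 1:10 with 10% bovine serum, and compounds at 0.125-64 µg/mL. Wells received a 1:50 dilution of an overnight culture. Plates were kept at 37 °C in 8-10% CO₂ and read after about 20 h. MIC was the lowest concentration without visible growth.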

Test [2] relates to Staphylococcus aureus. As to the kind of experiment: Evaluated for its antibacterial activity against Staphylococcus aureus 133. The procedure, abridged:
(§1)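 Broth microdilution in AOAC broth with 4% dextrose. Compounds tested over 0.125-64 µg/mL. Wells inoculated with a 1:500 dilution of an overnight culture. Plates incubated at 37 °C under 8-10% CO₂ and read after about 20 h. MIC taken as the first concentration with no visible growth.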

Test [3] has as its system Enterococcus faecalis. Description: Evaluated for its antibacterial activity against Enterococcus faecalis 18513. A digest of the protocol:
(§2)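 Broth microdilution in AOAC broth with 4% dextrose, with compounds at 0.125-64 µg/mL. Inoculum was a 1:50 dilution of an overnight culture. Incubation at 37 °C with 8-10% CO₂ for about 20 h. MIC read as the first concentration showing no visible growth.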

Test [4] concerns Staphylococcus epidermidis. Description: Evaluated for its antibacteria activity against Staphylococcus epidermidis 18570. The procedure, abridged: as §1
For test [5], the system named is Enterococcus faecium. As to the kind of experiment: Evaluated for its antibacterial activity against Enterococcus faecium L4001. The procedure, abridged: as §2
The subject of test [6] is Streptococcus pyogenes. Description: Evaluated for its antibacterial activity against Str. Pyogenes wacker. The procedure, abridged:
as §2

The subject of test [7] is Escherichia coli. Description: Evaluated for its inhibitory activity against prokaryotic translation by using Escherichia coli transcription-translation assay. The procedure, abridged: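 Coupled E. coli transcription-translation system with a luciferase reporter; inhibition of bacterial translation measured by luminescence read-out.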
Test [8] relates to Staphylococcus aureus. As to the kind of experiment: Evaluated for its antibacteria activity against Staphylococcus aureus. The procedure, abridged:
as §1

pIC50: −log10 of the molar value. In brackets after ≈: the same amount, converted by molar mass. A value given as a limit tells only on which side of the number the result lay.

On to `CN(C(=O)C[C@@H](N)CCCN=C(N)N)C1CN=C(NC(N)=O)NC1=O` (stereo not given in full), for which the MIC – broadly, the lowest concentration that inhibits growth of the organism – in test [1] was 16 µg/mL (≈ 45 µM); in test [2], 0.25 µg/mL (≈ 0.703 µM); in test [3], greater than 16 µg/mL; in test [4], 0.25 µg/mL (≈ 0.703 µM); in test [5] it was 2 µg/mL (≈ 5.63 µM); in test [6], 8 µg/mL (≈ 22.5 µM).
On to `CC(C)/N=C(/N)NCCC[C@H](N)CC(=O)N(C)C1CN=C(NC(N)=O)NC1=O` (stereo not given in full), for which the MIC in test [2] worked out at 12.5 µg/mL (≈ 31.4 µM). In addition, the pIC50 (usually −log10 of the IC50, conventionally taken in molar units) in test [7] is 4.90.
As for `CC/N=C(/N)NCCC[C@H](N)CC(=O)N(C)C1CN=C(NC(N)=O)NC1=O` (stereo not given in full), it took 6.3 µg/mL (≈ 16.4 µM) to inhibit growth in test [2] (MIC). In test [7], the negative-log IC50 (pIC50) was 4.90.
As to `CC(C)C(=N)NCCC[C@H](N)CC(=O)N(C)C1CN=C(NC(N)=O)NC1=O` (stereo not given in full), the MIC in test [2] stood at 3.2 µg/mL (≈ 8.37 µM).
Regarding `CN(CCC[C@H](N)CC(=O)N(C)C1CN=C(NC(N)=O)NC1=O)C(=N)N` (stereo not given in full), the MIC is 4 µg/mL (≈ 10.8 µM) in test [1]; 0.025 µg/mL (≈ 0.0677 µM) in test [2]; 64 µg/mL (≈ 173 µM) in test [3]; 0.12 µg/mL (≈ 0.325 µM) in test [4]; 2 µg/mL (≈ 5.41 µM) in test [5]; 0.5 µg/mL (≈ 1.35 µM) in test [6]. In test [7], this molecule showed a pIC50 of 7.22.
With `C/C(N)=N/CCC[C@H](N)CC(=O)N(C)C1CN=C(NC(N)=O)NC1=O` (stereo not given in full), the MIC in test [1] was 16 µg/mL (≈ 45.1 µM); in test [8], 0.2 µg/mL (≈ 0.564 µM); in test [2], 0.2 µg/mL (≈ 0.564 µM); in test [3], greater than 64 µg/mL; in test [4], 0.2 µg/mL (≈ 0.564 µM); in test [5] it was 16 µg/mL (≈ 45.1 µM). The molecule also displayed a minimum inhibitory concentration (MIC) in test [6] of 1 µg/mL (≈ 2.82 µM). In test [7], the negative-log IC50 (pIC50) is 7.00.
On to `C/N=C(/N)NCCC[C@H](N)CC(=O)N(C)C1CN=C(NC(N)=O)NC1=O` (stereo not given in full), for which the minimal inhibitory concentration (MIC) in test [1] was 16 µg/mL (≈ 43.3 µM); in test [2], 0.8 µg/mL (≈ 2.17 µM); in test [3], 64 µg/mL (≈ 173 µM); in test [4], 0.13 µg/mL (≈ 0.352 µM); in test [5] it was 16 µg/mL (≈ 43.3 µM); in test [6], 4 µg/mL (≈ 10.8 µM). For the same molecule, the pIC50 in test [7] is 6.30.
As for `C/N=C(/N)N(C)CCC[C@H](N)CC(=O)N(C)C1CN=C(NC(N)=O)NC1=O.Cl.Cl` (stereo not given in full), the MIC in test [1] was 32 µg/mL; in test [2] it was 0.4 µg/mL; in test [3], greater than 64 µg/mL; in test [4], 0.5 µg/mL; in test [5], 8 µg/mL; in test [6] it was 8 µg/mL. Moreover, in test [7], the pIC50 is 6.40.
